pEC50, pIC50: −log10 of the molar value.
Legend:
Cruzipain = Cruzipain (Trypanosoma cruzi, UniProt P25779); assay: Inhibition of Trypanosoma cruzi cruzain using Z-Phe-Arg-AMC as substrate by spectrofluorimetry
Method in brief: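 Substrate Z-Phe-Arg-AMC; activity tracked 5 min with stirring in phosphate buffer pH 6.3 with DTT at 37 °C, in cuvettes (ex 380/em 460 nm). Controls: no inhibitor, and E-64. Run in triplicate. IC50 from rates at five inhibitor concentrations by nonlinear regression.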

Procathepsin L = Procathepsin L (Homo sapiens, UniProt P07711); assay: Inhibition of cathepsin L (unknown origin) using fluorometric Z-Phe-Arg-AMC as substrate by spectrofluorimetry
Sequence of Procathepsin L (P07711 whole entry): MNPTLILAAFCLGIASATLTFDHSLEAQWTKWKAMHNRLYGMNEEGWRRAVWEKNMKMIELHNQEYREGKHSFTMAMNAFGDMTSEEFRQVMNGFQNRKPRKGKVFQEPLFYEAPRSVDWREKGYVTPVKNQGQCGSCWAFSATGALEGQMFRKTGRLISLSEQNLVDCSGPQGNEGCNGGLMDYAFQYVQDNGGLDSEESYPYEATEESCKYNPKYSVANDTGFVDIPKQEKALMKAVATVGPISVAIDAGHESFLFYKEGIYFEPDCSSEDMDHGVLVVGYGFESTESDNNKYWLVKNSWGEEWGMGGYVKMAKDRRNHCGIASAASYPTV
Method in brief: (§1)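 Enzyme activated 5 min with DTT in acetate buffer pH 5.5 at 37 °C, then incubated 5 min with sample. Z-Phe-Arg-AMC at 185 μM (catB) or 10 μM (catL), with stirring; fluorescence ex 355/em 460 nm. Controls: no inhibitor, and E-64. Run in triplicate. IC50 from rates at ≥7 inhibitor concentrations by nonlinear regression.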

Plasmodium falciparum [1] = assay: Antimalarial activity against Plasmodium falciparum 3D7 after 72 hrs by SYBR Green-based parasite proliferation assay; type: functional, organism-based; conditions: 3D7, 72 h
Method in brief: (§2)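 Parasites grown in human O+ erythrocytes in RPMI 1640 with hypoxanthine, HEPES, Albumax and 5% human serum, under 3% CO2/1% O2/96% N2 at 37 °C. Cultures were exposed to serial dilutions of compound for 72 h. Parasite DNA growth was read by SYBR Green fluorescence. EC50 was derived from quadruplicate runs, with bromophycolide A as positive control.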

Plasmodium falciparum [2] = assay: Antimalarial activity against Plasmodium falciparum Dd2 after 72 hrs by SYBR Green-based parasite proliferation assay; type: functional; conditions: Dd2, 72 h; method in brief: as §2
Plasmodium falciparum [3] = assay: Antimalarial activity against Plasmodium falciparum W2 after 72 hrs by SYBR Green-based parasite proliferation assay; type: functional, organism-based; conditions: W2, 72 h; method in brief: as §2
Cathepsin B = Cathepsin B (Homo sapiens, UniProt P07858); assay: Inhibition of cathepsin B (unknown origin) using fluorometric Z-Phe-Arg-AMC as substrate by spectrofluorimetry; method in brief: as §1

Sequence of Cruzipain (P25779 whole entry): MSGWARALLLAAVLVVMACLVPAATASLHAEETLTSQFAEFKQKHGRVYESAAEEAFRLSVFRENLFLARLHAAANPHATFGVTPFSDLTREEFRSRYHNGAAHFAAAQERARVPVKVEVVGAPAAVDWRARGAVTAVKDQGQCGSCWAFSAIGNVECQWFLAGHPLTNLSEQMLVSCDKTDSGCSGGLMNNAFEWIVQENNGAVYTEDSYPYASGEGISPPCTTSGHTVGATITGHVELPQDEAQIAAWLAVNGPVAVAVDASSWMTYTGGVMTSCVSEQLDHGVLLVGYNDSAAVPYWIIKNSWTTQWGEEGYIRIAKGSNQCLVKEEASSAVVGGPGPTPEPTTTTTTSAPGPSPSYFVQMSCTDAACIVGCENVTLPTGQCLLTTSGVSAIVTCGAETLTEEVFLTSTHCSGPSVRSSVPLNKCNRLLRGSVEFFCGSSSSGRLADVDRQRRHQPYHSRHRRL

Row | SMILES | pIC50 (Cruzipain) | pIC50 (Procathepsin L) | pEC50 (Plasmodium falciparum [1]) | pEC50 (Plasmodium falciparum [2]) | pEC50 (Plasmodium falciparum [3]) | pIC50 (Cathepsin B)
1 | CC1(C)CCc2cc(CCC(=O)c3c(O)cc4c(c3O)CCC(C)(C)O4)ccc2O1 | 4.67 | < 4.00 | 4.84 | 4.93 | 5.17 | 
2 | CC(C)=CCc1cc(CCC(=O)c2c(O)cc3c(c2O)CCC(C)(C)O3)ccc1O | 4.92 | 5.48 |  |  |  | < 4.00
3 | CC1(C)CCc2c(cc(O)c(C(=O)CCc3ccc4c(c3)CC3C(C)(C)CCCC3(C)O4)c2O)O1 (centres undefined) | 5.06 | < 4.00 | 4.75 | 4.91 | 5.07 | 5.07
4 | CC(C)=CCC/C(C)=C\Cc1c(O)cc(O)c(C(=O)CCc2ccc(O)cc2)c1O | 5.15 | 6.00 |  |  |  | < 4.00
5 | CC(C)C[C@H](NC(=O)[C@H]1O[C@@H]1C(=O)O)C(=O)NCCCCN=C(N)N [E-64] |  | 7.52 |  |  |  | 7.40

— ChEMBL document CHEMBL3352268, “Structures and bioactivities of dihydrochalcones from Metrodorea stipularis” (J Nat Prod, 2014)
